For one assay, the system named is HeLa. Description: In vitro anticellular activity against HeLa S3 cells. Format: functional, cell-based. The note with it: Homo sapiens. An outline of the steps: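 HeLa S3 cells seeded in 96-well plates on day 0, then exposed to compound for 1 h on day 1. Anticellular activity determined by a previously described method.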
For assay [1], the system named is CCRF S-180. The experiment in a line: Optimal dose against sarcoma 180 tumor in ddY mice. Format: functional, Mus musculus. Put shortly: (§1)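 Sarcoma 180 cells implanted subcutaneously in the axillary region of ddY mice on day 0. Compounds given intravenously on day 1. Tumor volume determined by a previously described method and expressed as treated/control. ED50 is the dose giving 50% inhibition of tumor growth, taken from the dose–response curve. Optimal dose also recorded.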

Assay [2] has as its system CCRF S-180. The experiment in a line: Treated versus control value of tumor volume was measured in ddY mice. It counts as functional, Mus musculus. An outline of the steps:
as §1

The test system of assay [3] is CCRF S-180. The experiment in a line: Effective dose that gave 50 percent inhibition of sarcoma 180 tumor growth in ddY mice. Format: functional. The note with it: Mus musculus. Put shortly: as §1

As for `COC1=C(CC(C)C)C(=O)C2=C(C1=O)[C@@H](COC(N)=O)[C@@]1(OC)[C@H]3N[C@H]3CN21`, the IC50 (in general, the concentration that inhibits the measured activity by half) in the assay with HeLa came out at 0.2 µM.

For `CCCCCC1=C(N)C(=O)C2=C(C1=O)N1C[C@@H]3N[C@@H]3[C@]1(OC)[C@@H]2COC(N)=O`, the IC50 in the assay with HeLa was more than 10 µM.

`CO[C@@]12[C@H](COC(N)=O)C3=C(C(=O)C(CC[N+](=O)[O-])=C(N)C3=O)N1C[C@@H]1N[C@@H]12` gave an OD in the assay with CCRF S-180 [1] of 15 mg/kg. This compound also gave an IC50 with HeLa of 1.5 µM. The compound further registered a T/C in the assay with CCRF S-180 [2] of 0.44. The ED50 (usually the dose at which the effect has come halfway, by size or by number of responders) in the assay with CCRF S-180 [3] came to 8 mg/kg.

As to `CCCCCC1=C(OC)C(=O)C2=C(C1=O)N1C[C@H]3[C@H](N3C)[C@]1(O)[C@H]2COC(N)=O` (stereo partly specified), the OD in the assay on CCRF S-180 [1] was 20 mg/kg. The compound also displayed an IC50 in the assay with HeLa of 3.1 µM. This compound also showed a T/C in the assay with CCRF S-180 [2] of 0.79.

`CCC1=C(N)C(=O)C2=C(C1=O)N1C[C@H]3[C@H](N3C)[C@]1(OC)[C@@H]2COC(N)=O` (stereo partly specified): the OD with CCRF S-180 [1] turned out to be 46 mg/kg. The T/C in the assay with CCRF S-180 [2] worked out at 1.02.

In the assay on CCRF S-180 [1], `CO[C@@]12[C@H](COC(N)=O)C3=C(C(=O)C(CC(C)C)=C(N)C3=O)N1C[C@@H]1N[C@@H]12` registered an OD of 46 mg/kg. In addition, in the assay with HeLa, the 50% inhibitory concentration (IC50) is more than 10 µM. The compound also yielded a T/C with CCRF S-180 [2] of 0.78.

On to `CCCCCCCCCCCC1=C(N)C(=O)C2=C(C1=O)N1C[C@@H]3N[C@@H]3[C@]1(OC)[C@@H]2COC(N)=O`, for which the IC50 with HeLa is more than 10 µM.

Turning to `CCC1=C(OC)C(=O)C2=C(C1=O)N1C[C@H]3[C@H](N3C)[C@]1(O)[C@H]2COC(N)=O` (stereo partly specified), in the assay on CCRF S-180 [1], the OD came out at 30 mg/kg. For the same compound, the IC50 in the assay with HeLa amounted to 0.3 µM. Also, the T/C with CCRF S-180 [2] was found to be 0.39. In addition, the ED50 in the assay on CCRF S-180 [3] came out at 14 mg/kg.

`C=CCC1=C(N)C(=O)C2=C(C1=O)N1C[C@@H]3N[C@@H]3[C@]1(OC)[C@@H]2COC(N)=O`: it took 10 µM to reach half-maximal inhibition with HeLa (IC50).

In the assay with CCRF S-180 [1], `COC1=C(Cc2ccccc2)C(=O)C2=C(C1=O)[C@@H](COC(N)=O)[C@@]1(OC)[C@H]3N[C@H]3CN21` came in with an OD of 30 mg/kg. In the assay with HeLa, this compound returned a half-inhibitory concentration (IC50) of 0.063 µM. The T/C in the assay on CCRF S-180 [2] stood at 0.43. Besides, in the assay with CCRF S-180 [3], the ED50 is 23 mg/kg.

`CCCCCCCCCCCCCCCCCCCC1=C(N)C(=O)C2=C(C1=O)N1C[C@@H]3N[C@@H]3[C@]1(OC)[C@@H]2COC(N)=O`: the IC50 in the assay with HeLa was found to be 9 µM.

In the case of `CO[C@@]12[C@H](COC(N)=O)C3=C(C(=O)C(Cc4ccccc4)=C(N)C3=O)N1C[C@@H]1N[C@@H]12`, in the assay on HeLa, the IC50 is more than 10 µM.

`CCC1=C(N)C(=O)C2=C(C1=O)N1C[C@H]3[C@H](N3C)[C@]1(O)[C@H]2COC(N)=O` (stereo partly specified) returned an OD in the assay on CCRF S-180 [1] of 20 mg/kg. In the assay on HeLa, the IC50 was more than 10 µM. In the assay with CCRF S-180 [2], the T/C is 0.8.

`CCC1=C(N)C(=O)C2=C(C1=O)N1C[C@@H]3N[C@@H]3[C@]1(OC)[C@@H]2COC(N)=O.ClC(Cl)Cl` had an OD in the assay on CCRF S-180 [1] of 46 mg/kg. In the assay on HeLa, this compound gave an IC50 of more than 10 µM. This compound returned a T/C in the assay on CCRF S-180 [2] of 0.42. Also, the ED50 in the assay on CCRF S-180 [3] is 38 mg/kg.

`COC1=C(Cc2ccccc2)C(=O)C2=C(C1=O)[C@H](COC(N)=O)[C@@]1(O)[C@@H]3[C@H](CN21)N3C` (stereo partly specified) [6-BENZYL-6-DEMETHYLMITOMYCIN B] returned an OD with CCRF S-180 [1] of 46 mg/kg. For the same compound, the IC50 in the assay with HeLa was 0.52 µM. The compound also registered a T/C with CCRF S-180 [2] of 0.41. Besides, it took a dose of 37 mg/kg to reach the 50% effect level in the assay with CCRF S-180 [3] (ED50).

Turning to `COC1=C(CC(C)C)C(=O)C2=C(C1=O)[C@H](COC(N)=O)[C@@]1(O)[C@@H]3[C@H](CN21)N3C` (stereo partly specified) [6-DEMETHYL-6-(2-METHYLPROPYL)MITOMYCIN B], the OD with CCRF S-180 [1] is 20 mg/kg. In addition, in the assay on HeLa, half-maximal inhibition (IC50) required 6.1 µM. For the same compound, the T/C in the assay with CCRF S-180 [2] was 0.71.

`CCC1=C(OC)C(=O)C2=C(C1=O)N1C[C@@H]3N[C@@H]3[C@]1(OC)[C@@H]2COC(N)=O` [6-DEMETHYL-6-ETHYLMITOMYCIN A] yielded an OD in the assay on CCRF S-180 [1] of 7.4 mg/kg. The IC50 in the assay with HeLa amounted to 0.017 µM. In the assay with CCRF S-180 [2], this compound showed a T/C of 0.1. The 50% effect level in the assay on CCRF S-180 [3] (ED50) was put at a dose of 2.8 mg/kg.

In turn, `CCCCCCCCCCCCCCCCCCCC1=C(OC)C(=O)C2=C(C1=O)N1C[C@@H]3N[C@@H]3[C@]1(OC)[C@@H]2COC(N)=O` [6-DEMETHYL-6-N-NONADECYLMITOMYCIN A] displayed an OD in the assay on CCRF S-180 [1] of 46 mg/kg. This compound also showed a half-inhibitory concentration (IC50) in the assay with HeLa of 7.3 µM. Also, the T/C in the assay on CCRF S-180 [2] stood at 0.69.

Take `CCCCCC1=C(OC)C(=O)C2=C(C1=O)N1C[C@@H]3N[C@@H]3[C@]1(OC)[C@@H]2COC(N)=O` [6-DEMETHYL-6-N-PENTYLMITOMYCIN A]: the OD with CCRF S-180 [1] came to 30 mg/kg. Further, in the assay on HeLa, it took 0.087 µM to reach half-maximal inhibition (IC50). In the assay on CCRF S-180 [2], this compound registered a T/C of 0.37. The ED50 in the assay on CCRF S-180 [3] was 19 mg/kg.

Turning to `CCCCCCCCCCCC1=C(OC)C(=O)C2=C(C1=O)N1C[C@@H]3N[C@@H]3[C@]1(OC)[C@@H]2COC(N)=O` [6-DEMETHYL-6-N-UNDECYLMITOMYCIN A], the OD in the assay on CCRF S-180 [1] stood at 20 mg/kg. In addition, the IC50 in the assay with HeLa was found to be 0.64 µM. In the assay with CCRF S-180 [2], the T/C was found to be 0.8.

In the assay on CCRF S-180 [1], `COC1=C(C)C(=O)C2=C(C1=O)[C@@H](COC(N)=O)[C@@]1(OC)[C@H]3N[C@H]3CN21` [MITOMYCIN A] gave an OD of 1.8 mg/kg. In addition, the T/C in the assay with CCRF S-180 [2] turned out to be 0.2. For the same compound, the ED50 in the assay with CCRF S-180 [3] came to 1.3 mg/kg.

`CO[C@@]12[C@H](COC(N)=O)C3=C(C(=O)C(C)=C(N)C3=O)N1C[C@@H]1N[C@@H]12` [MITOMYCIN]: the OD with CCRF S-180 [1] is 6 mg/kg. For the same compound, half-maximal inhibition with HeLa (IC50) required 0.59 µM. In the assay on CCRF S-180 [2], this compound returned a T/C of 0.26. This compound also returned an ED50 in the assay with CCRF S-180 [3] of 1.7 mg/kg.

The values are drawn from ChEMBL document CHEMBL1127845, “Synthesis and antitumor activity of novel 6-alkyl-6-demethylmitomycins” (J Med Chem, 1994).
